# Measurements taken from ChEMBL document CHEMBL1137220, “2-(2-(dimethylaminomethyl)phenoxy)-5-iodophenylamine: an improved serotonin transporter imaging agent” (J Med Chem, 2004).
# Key:
# [1] = Regional brain distribution in rat hypothalamus was determined after 2 min of intravenous administration of the compound; [125I]- is used as radioactive isotope; assay type: ADME, tissue-based; conditions: in vivo
# Summary of the method: (§1)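 Rats, three per group, injected with 10 μCi tracer in 0.2 mL saline via the femoral vein under ether anesthesia and killed by cardiac excision at the stated time. Cortex (frontal plus occipital), striatum, hippocampus, cerebellum and hypothalamus were dissected, weighed and gamma-counted. Values are % dose/g, calculated by comparison with counts of a 100-fold diluted aliquot of the injected dose.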
# [2] = Distribution ratio in striatum and cerebellum was determined after 30 min of intravenous administration of the compound; [125I]- is used as radioactive isotope; assay type: ADME, tissue-based; conditions: rat, 0.5 h
# Summary of the method: (§2)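 Rats, three per group, given 10 μCi tracer in 0.2 mL saline into the femoral vein under ether anesthesia, then killed by cardiac excision at the stated time. Brain regions were dissected, weighed and counted. Percent dose/g was calculated against a 1% diluted aliquot of the injected dose. The ratio is (region − cerebellum)/cerebellum on a % dose/g basis, with cerebellum as background.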
# [3] = Regional brain distribution in rat cortex was determined after 30 min of intravenous administration of the compound; [125I]- is used as radioactive isotope; assay type: ADME; conditions: in vivo, 0.5 h; summary of the method: as §1
# [4] = Biodistribution in rat lung was determined after 120 min of intravenous administration of the compound; [125I]- is used as radioactive isotope; assay type: ADME, organism-based; conditions: in vivo, 2 h
# Summary of the method: (§3)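 Rats under ether anesthesia, three per group, received 10 μCi tracer in 0.2 mL saline into the femoral vein. They were killed by cardiac excision under ether at each time point. Organs were removed, weighed and counted. Percent dose per organ was calculated against a 1%-of-injected-dose standard counted at the same time.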
# [5] = Biodistribution in rat kidney was determined after 6 hours of intravenous administration of the compound; [125I]- is used as radioactive isotope; assay type: ADME, organism-based; conditions: in vivo; summary of the method: as §3
# [6] = Distribution ratio in hypothalamus and cerebellum was determined after 2 min of intravenous administration of the compound; [125I]- is used as radioactive isotope; assay type: ADME, tissue-based; conditions: rat
# Summary of the method: (§4)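 After femoral-vein injection of 10 μCi [¹²⁵I] tracer in 0.2 mL saline under ether anaesthesia (three rats per group), brain regions were dissected, weighed and counted: cortex (frontal plus occipital), hippocampus, hypothalamus and cerebellum. %dose/g was calculated against a diluted injected-dose standard. Ratio = (region − cerebellum)/cerebellum on a %dose/g basis, with cerebellum as the background region.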
# [7] = Biodistribution in rat lung was determined after 240 min of intravenous administration of the compound; [125I]- is used as radioactive isotope; assay type: ADME, organism-based; conditions: in vivo, 4 h; summary of the method: as §3
# [8] = Distribution ratio in striatum and cerebellum was determined after 2 min of intravenous administration of the compound; [125I]- is used as radioactive isotope; assay type: ADME, tissue-based; conditions: rat; summary of the method: as §2
# [9] = Biodistribution in rat lung was determined after 6 hours of intravenous administration of the compound; [125I]- is used as radioactive isotope; assay type: ADME, organism-based; conditions: in vivo; summary of the method: as §3
# [10] = Regional brain distribution in rat cerebellum was determined after 24 hours of intravenous administration of the compound; [125I]- is used as radioactive isotope; assay type: ADME, tissue-based; conditions: in vivo; summary of the method: as §1
# [11] = Biodistribution in rat muscle was determined after 120 min of intravenous administration of the compound; [125I]- is used as radioactive isotope; assay type: ADME, organism-based, Muscle tissue; conditions: in vivo, 2 h
# Summary of the method: (§5)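 Rats, three per group, under ether anaesthesia, received 10 μCi of [¹²⁵I]-labelled tracer in 0.2 mL saline into the femoral vein. They were killed by cardiac excision under ether at each time point. Organs were removed, weighed and counted. Percent dose per organ was calculated against counts of a 1% aliquot of the injected dose (100-fold diluted) counted at the same time.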
# [12] = Distribution ratio in cortex and cerebellum was determined after 60 min of intravenous administration of the compound; [125I]- is used as radioactive isotope; assay type: ADME, tissue-based; conditions: rat, 1 h; summary of the method: as §4
# [13] = Biodistribution in rat skin was determined after 30 min of intravenous administration of the compound; [125I]- is used as radioactive isotope; assay type: ADME, organism-based, Zone of skin; conditions: in vivo, 0.5 h; summary of the method: as §5
# [14] = Biodistribution in rat liver was determined after 2 min of intravenous administration of the compound; [125I]- is used as radioactive isotope; assay type: ADME, organism-based; conditions: in vivo; summary of the method: as §3
# [15] = Distribution ratio in hypothalamus and cerebellum was determined after 240 min of intravenous administration of the compound; [125I]- is used as radioactive isotope; assay type: ADME, tissue-based; conditions: rat, 4 h; summary of the method: as §4
# [16] = Biodistribution in rat muscle was determined after 30 min of intravenous administration of the compound; [125I]- is used as radioactive isotope; assay type: ADME, organism-based, Muscle tissue; conditions: in vivo, 0.5 h; summary of the method: as §5
# [17] = Biodistribution in rat heart was determined after 120 min of intravenous administration of the compound; [125I]- is used as radioactive isotope; assay type: ADME, organism-based; conditions: in vivo, 2 h; summary of the method: as §3
# [18] = Distribution ratio in cortex and cerebellum was determined after 120 min of intravenous administration of the compound; [125I]- is used as radioactive isotope; assay type: ADME, tissue-based; conditions: rat, 2 h; summary of the method: as §4
# [19] = Distribution ratio in striatum and cerebellum was determined after 120 min of intravenous administration of the compound; [125I]- is used as radioactive isotope; assay type: ADME, tissue-based; conditions: rat, 2 h; summary of the method: as §2
# [20] = target: Sodium-dependent serotonin transporter (Homo sapiens, UniProt P31645); experiment: Binding affinity for serotonin transporter expressed in […] cells; assay type: cell-based
# Summary of the method: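 Membranes from confluent pig kidney LLC-PK₁ cells stably expressing the respective transporter, homogenized and pelleted, 30–40 μg protein. Incubated with 0.4 nM [¹²⁵I]IPT or [¹²⁵I]IDAM and 8–10 competitor concentrations (10⁻¹⁰ to 10⁻⁵ M) in 50 mM Tris-HCl pH 7.4, 120 mM NaCl, 0.1% BSA, 1 h at room temperature. Nonspecific binding was defined with 10 μM CFT for IPT and 1 μM IDAM for IDAM. Filtration, gamma counting, nonlinear regression for Ki.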
# [21] = Biodistribution in rat kidney was determined after 60 min of intravenous administration of the compound; [125I]- is used as radioactive isotope; assay type: ADME, organism-based; conditions: in vivo, 1 h; summary of the method: as §3
# [22] = Biodistribution in rat muscle was determined after 240 min of intravenous administration of the compound; [125I]- is used as radioactive isotope; assay type: ADME, organism-based, Muscle tissue; conditions: in vivo, 4 h; summary of the method: as §5
# [23] = Regional brain distribution in rat striatum was determined after 6 hours of intravenous administration of the compound; [125I]- is used as radioactive isotope; assay type: ADME, tissue-based; conditions: in vivo; summary of the method: as §1
# [24] = Biodistribution in rat thyroid was determined after 240 min of intravenous administration of the compound; [125I]- is used as radioactive isotope; assay type: ADME, organism-based, Thyroid gland; conditions: in vivo, 4 h; summary of the method: as §5
# [25] = Regional brain distribution in rat striatum was determined after 240 min of intravenous administration of the compound; [125I]- is used as radioactive isotope; assay type: ADME, tissue-based; conditions: in vivo, 4 h; summary of the method: as §1
# [26] = Biodistribution in rat thyroid was determined after 24 hours of intravenous administration of the compound; [125I]- is used as radioactive isotope; assay type: ADME, organism-based, Thyroid gland; conditions: in vivo; summary of the method: as §5
# [27] = Regional brain distribution in rat striatum was determined after 11 hours of intravenous administration of the compound; [125I]- is used as radioactive isotope; assay type: ADME, tissue-based; conditions: in vivo; summary of the method: as §1
# [28] = Biodistribution in rat thyroid was determined after 6 hours of intravenous administration of the compound; [125I]- is used as radioactive isotope; assay type: ADME, organism-based, Thyroid gland; conditions: in vivo; summary of the method: as §5
# [29] = Biodistribution in rat brain was determined after 60 min of intravenous administration of the compound; [125I]- is used as radioactive isotope; assay type: ADME, organism-based; conditions: in vivo, 1 h; summary of the method: as §3
# [30] = Biodistribution in rat heart was determined after 24 hours of intravenous administration of the compound; [125I]- is used as radioactive isotope; assay type: ADME, organism-based; conditions: in vivo; summary of the method: as §3
# [31] = Biodistribution in rat heart was determined after 2 min of intravenous administration of the compound; [125I]- is used as radioactive isotope; assay type: ADME, organism-based; conditions: in vivo; summary of the method: as §3
# Sequence of Sodium-dependent serotonin transporter (P31645 whole entry): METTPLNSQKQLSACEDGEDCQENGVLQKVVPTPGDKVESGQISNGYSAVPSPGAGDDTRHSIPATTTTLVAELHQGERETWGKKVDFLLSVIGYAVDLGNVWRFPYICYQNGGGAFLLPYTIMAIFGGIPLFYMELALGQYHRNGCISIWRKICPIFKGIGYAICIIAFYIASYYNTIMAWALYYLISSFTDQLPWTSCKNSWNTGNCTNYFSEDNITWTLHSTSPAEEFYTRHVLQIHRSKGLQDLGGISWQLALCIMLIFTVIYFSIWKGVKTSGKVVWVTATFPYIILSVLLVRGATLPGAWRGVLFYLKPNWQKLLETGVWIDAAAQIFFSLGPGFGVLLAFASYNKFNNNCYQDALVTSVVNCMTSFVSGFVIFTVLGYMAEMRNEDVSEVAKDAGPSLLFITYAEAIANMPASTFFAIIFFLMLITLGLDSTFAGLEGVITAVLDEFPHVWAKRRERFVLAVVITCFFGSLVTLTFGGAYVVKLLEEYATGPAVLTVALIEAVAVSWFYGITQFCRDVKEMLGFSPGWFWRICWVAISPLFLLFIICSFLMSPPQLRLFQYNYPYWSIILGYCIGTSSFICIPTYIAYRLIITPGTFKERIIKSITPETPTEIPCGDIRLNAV
structure (smiles),measurement,setting,value
CN(C)Cc1ccccc1Oc1ccc(I)cc1N,Dose/g,[1],0.96%
same,Dose/g,[2],0.83%
same,Dose/g,[3],1.25%
same,Dose,[4],0.88%
same,Dose,[5],0.55%
same,Dose/g,[6],0.24%
same,Dose,[7],0.37%
same,Dose/g,[8],0.01%
same,Dose,[9],0.25%
same,Dose/g,[10],0.0049%
same,Dose,[11],9.18%
same,Dose/g,[12],1.35%
same,Dose,[13],11.3%
same,Dose,[14],5.71%
same,Dose/g,[15],4.49%
same,Dose,[16],18.1%
same,Dose,[17],0.13%
same,Dose/g,[18],1.48%
same,Dose/g,[19],2.53%
same,Ki,[20],0.37 nM
same,Dose,[21],1.67%
same,Dose,[22],6.27%
same,Dose/g,[23],0.068%
same,Dose,[24],2.34%
same,Dose/g,[25],0.24%
same,Dose,[26],4.61%
same,Dose/g,[27],0.01%
same,Dose,[28],2.68%
same,Dose,[29],1.74%
same,Dose,[30],0.02%
same,Dose,[31],1.51%
